Source: ChEMBL document CHEMBL3352204, “Cytotoxic and Antibacterial Quinone Sesquiterpenes from a Myrothecium Fungus” (J Nat Prod, 2014)
Converted amounts (≈) assume the structure as drawn. The source made the active and inactive calls. The rule behind the calls is not given here.

Assays:
[1] = test system: A549; assay: Cytotoxicity against human A549 cells assessed as inhibition of cell growth after 72 hrs by MTT assay; assay type: functional, cell-based; conditions: A549, 72 h
Outline: (§1)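 Cells grown in RPMI-1640 with 10% FBS at 37 °C under 5% CO2, seeded at 5 × 10^4 cells/mL and allowed about 24 h to attach. Medium was replaced and compound in DMSO added at final 0.016–50 μg/mL (5-fold steps), in quadruplicate, for 72 h. MTT was then given for 4 h, formazan dissolved in DMSO and OD read at 570 nm. IC50 obtained by nonlinear logistic regression.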

[2] = test system: HeLa; assay: Cytotoxicity against human HeLa cells assessed as inhibition of cell growth after 72 hrs by MTT assay; assay type: functional, cell-based; outline: as §1
[3] = test system: HepG2; assay: Cytotoxicity against human HepG2 cells assessed as inhibition of cell growth after 72 hrs by MTT assay; assay type: functional, cell-based; conditions: HepG2, 72 h; outline: as §1
[4] = test system: Staphylococcus aureus; assay: Antibacterial activity against Staphylococcus aureus ATCC 6538 after 7 hrs by Alamar Blue assay; assay type: functional; conditions: ATCC 6538, 7 h
Outline: (§2)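 Strains kept in 20% glycerol at −80 °C, grown in MHB 12 h at 37 °C with shaking at 150 rpm, then adjusted to 1 × 10^5 CFU/mL in MHB. Suspension held Alamar Blue (8% v/v) and 2-fold diluted compound in DMSO (4% v/v), final 1.562–100 μg/mL, in triplicate. Incubated 7 h at 37 °C in the dark. MIC is the lowest concentration whose well stays blue.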

[5] = test system: Bacillus cereus; assay: Antibacterial activity against Bacillus cereus CMCC 63302 after 7 hrs by Alamar Blue assay; assay type: functional; conditions: CMCC 63302, 7 h; outline: as §2
[6] = test system: Escherichia coli; assay: Antibacterial activity against Escherichia coli ATCC 8739 after 7 hrs by Alamar Blue assay; assay type: functional, organism-based; outline: as §2
[7] = test system: Salmonella typhimurium; assay: Antibacterial activity against Salmonella typhimurium CMCC 50115 after 7 hrs by Alamar Blue assay; assay type: functional, organism-based; conditions: Salmonella enterica subsp. enterica serovar Typhimurium; outline: as §2
[8] = test system: Shigella dysenteriae; assay: Antibacterial activity against Shigella dysenteriae CMCC 51252 after 7 hrs by Alamar Blue assay; assay type: functional, organism-based

## C=C1CC[C@H]2[C@](C)(CO)CCC[C@]2(C)[C@H]1C[C@]12O[C@H]1[C@@H](O)C(CO)=C(Cl)C2=O
[1]
  IC50: 8 µM
[2]
  IC50: 7.9 µM
[3]
  IC50: 15.2 µM
[4]
  MIC: 12.5 µg/mL (≈ 30.4 µM)
[5]
  MIC: 25 µg/mL (≈ 60.8 µM)
[6]
  MIC: inactive
[7]
  MIC: inactive
[8]
  MIC: inactive

## C=C1CC[C@H]2[C@](C)(CO)CCC[C@]2(C)[C@H]1C[C@@]12O[C@@H]1[C@@H](O)C(CO)=CC2=O
[1]
  IC50: 41.5 µM
[2]
  IC50: 35.9 µM
[3]
  IC50: 34.2 µM
[4]
  MIC: 50 µg/mL (≈ 133 µM)
[5]
  MIC: 100 µg/mL (≈ 266 µM)
[6]
  MIC: inactive
[7]
  MIC: inactive
[8]
  MIC: inactive

## C=C1CC[C@H]2[C@](C)(COC(C)=O)CCC[C@]2(C)[C@H]1C[C@@]12O[C@@H]1[C@@H](O)C(CO)=CC2=O
[1]
  IC50: 18 µM
[2]
  IC50: 19.6 µM
[3]
  IC50: 27.8 µM
[4]
  MIC: 50 µg/mL (≈ 119 µM)
[5]
  MIC: > 100 µg/mL
[6]
  MIC: inactive
[7]
  MIC: inactive
[8]
  MIC: inactive

## COc1cccc2c1C(=O)c1c(O)c3c(c(O)c1C2=O)C[C@@](O)(C(=O)CO)C[C@@H]3O[C@H]1C[C@H](N)[C@H](O)[C@H](C)O1 [DOXORUBICIN]
[1]
  IC50: 0.69 µM
[2]
  IC50: 0.47 µM

## CC(C)(O/N=C(\C(=O)N[C@@H]1C(=O)N2C(C(=O)[O-])=C(C[n+]3ccccc3)CS[C@H]12)c1csc(N)n1)C(=O)O [CEFTAZIDIME]
[4]
  MIC: 12.5 µg/mL (≈ 22.9 µM)

## C[C@@]1(CO)CCC[C@]2(C)[C@H]3C[C@@]45O[C@@H]4C(=O)[C@]4(CO)O[C@@H]4[C@]5(O)CC3=CC[C@@H]12 [HYMENOPSIN B]
[1]
  IC50: 1.3 µM
[2]
  IC50: 4.5 µM
[3]
  IC50: 3.2 µM
[4]
  MIC: > 100 µg/mL
[5]
  MIC: > 100 µg/mL
[6]
  MIC: inactive
[7]
  MIC: inactive
[8]
  MIC: inactive

## NC[C@H]1O[C@H](O[C@H]2[C@H](O)[C@@H](O[C@H]3O[C@H](CO)[C@@H](O)[C@H](N)[C@H]3O)[C@H](N)C[C@@H]2N)[C@H](O)[C@@H](O)[C@@H]1O [KANAMYCIN]
[5]
  MIC: 6.25 µg/mL (≈ 12.9 µM)

## C=C1CC[C@H]2[C@](C)(CO)CCC[C@]2(C)[C@H]1C[C@]12O[C@H]1[C@@H](O)C(CO)=CC2=O
[1]
  IC50: 39.8 µM
[2]
  IC50: 29.3 µM
[3]
  IC50: 48.5 µM
[4]
  MIC: 50 µg/mL (≈ 133 µM)
[5]
  MIC: 100 µg/mL (≈ 266 µM)
[6]
  MIC: inactive
[7]
  MIC: inactive
[8]
  MIC: inactive

## C=C1CC[C@H]2[C@](C)(COC(C)=O)CCC[C@]2(C)[C@H]1C[C@]12O[C@H]1[C@H](O)C(CO)=CC2=O
[1]
  IC50: 29.4 µM
[2]
  IC50: 19.2 µM
[3]
  IC50: 37.8 µM
[4]
  MIC: 100 µg/mL (≈ 239 µM)
[5]
  MIC: > 100 µg/mL
[6]
  MIC: inactive
[7]
  MIC: inactive
[8]
  MIC: inactive

## C=C1CC[C@H]2[C@](C)(CO)CCC[C@]2(C)[C@H]1CC1=C(O)C(=O)[C@](O)(CO)[C@H](O)[C@H]1O
[1]
  IC50: > 50 µM
[2]
  IC50: > 50 µM
[3]
  IC50: > 50 µM
[4]
  MIC: > 100 µg/mL
[5]
  MIC: > 100 µg/mL
[6]
  MIC: inactive
[7]
  MIC: inactive
[8]
  MIC: inactive
